Assay outcomes (PubChem BioAssay)
Compounds with a hit are over-represented: about 2.1% of the library has one in this group of screens.
EBV LMP1 NFkB: reduces LMP1-driven NF-kappaB luciferase signal; LMP1-induced NF-kappaB luciferase reporter cells, luminescence; hit rate 0.69% among 350,000; inhibition, % at 12.5 µM; in the data active = inhibition above about 41%; inconclusive = no clear call, values can overlap the other calls;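 note: 0% = neutral control wells and 100% = reference inhibitor control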
aSyn UTR inh: 5' untranslated region of α-synuclein, MLPCN primary screen | alpha-synuclein 5'UTR reporter, inhibitor activity | inhibition, % (tested at 7.5 µM) | hit rate 0.82% among 300,000 | AID 1813; in the data active = inhibition above about 60%; inconclusive = no clear call, values can overlap the other calls;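 note: H4 neuroglioblastoma cells stably carrying SNCA 5'UTR luciferase fusion; 0% = DMSO wells and 100% = positive control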
PAX8 inh HTS: lowers PAX8-driven luciferase in RMG-I cells; RMG-I TPO-luciferase reporter, SteadyGlo, 24 h; inhibition, % at 12.6 µM; hit rate 1.2% among 360,000; AID 652154;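 active = mean replicate inhibition at least 60% with every replicate also reaching 60%; inconclusive = only one of the two criteria is met; inactive = mean below 60% and not all replicates reaching 60%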;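 note: luciferase light reporting Pax8 driven TPO promoter activity; plate controls were median of neutral control wells for no effect and mitoxantrone controls for full effect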
FN deposit inh: fibronectin deposition inhibition; hit rate 0.086% among 350,000; AH1F fibroblasts, Alexa488-fibronectin deposition fluorescence, overnight; inhibition, % at 12.6 µM; AID 743247;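 active = mean inhibition across replicates of 30% or more, regardless of how many single replicates reach that level; inconclusive = mean under 30% yet at least half of replicates reach 30%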;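 note: positive control wells lacked labelled fibronectin entirely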
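Assay system: AH1F fibroblasts / Quantity: 10000 cells per well / Medium: DMEM plus 2% serum, read in PBS / Reagent: labelled fibronectin 24 nM / Dosing: single dose, pinned / Times: 1 h cell attachment, overnight exposure to compound and label / Signal: fluorescence, ex 485 nm, em 525 nm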
EWS-Fli inh: EWS/Fli transcriptional activity inhibition; inhibition, % at 12.6 µM; A673 NR0B1-luciferase reporter, viability-normalised; hit rate 0.67% among 350,000;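 active = mean inhibition of at least 50% after viability correction, with every replicate also passing that limit; inconclusive = mean reaches 50% but only one of two replicates passes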;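 note: firefly luciferase signal divided by Alamar Blue viability fluorescence both relative to DMSO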
Shn3 3UTR inh: inhibitors of Schnurri-3 3'UTR reporter in osteoblasts; Clone20 osteoblast Shn3 3'UTR firefly luciferase, 24 h; inhibition, % at 12.5 µM; hit rate 0.52% among 360,000; AID 588674;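 active = mean inhibition of at least 75% with every replicate also reaching 75%; inconclusive = mean inhibition at least 75% but some replicate below; inactive = mean inhibition below 75%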;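 note: 0% = median of neutral control wells and 100% = pilot-screen positive control compound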
Starred values were filed as active, the others as inactive; u = inconclusive; x = no result given.

SMILES	EBV LMP1 NFkB	aSyn UTR inh	PAX8 inh HTS	FN deposit inh	EWS-Fli inh	Shn3 3UTR inh
C[C@@H]1CCCCO[C@H](CN(C)C(=O)Nc2ccc3c(c2)OCO3)[C@H](C)CN([C@H](C)CO)C(=O)c2cc(NC(=O)CCC(F)(F)F)ccc2O1	x	x	x	x	7.1	x
Cc1ccccc1-c1ccc([C@H]2[C@H]3CN(C(=O)Nc4cccc(F)c4)CC(=O)N3[C@H]2CO)cc1	x	x	x	-7.6	-8.7	x
COc1ccccc1N(C(=O)CCl)c1cn(C(C)=O)c2ccccc12	28.5	38.1	114.3*	-0.9	28.4	47.7
C/C(=N\NC(=O)c1ccc2c(c1)OCCO2)c1ccccc1	12.0	72.9*	-134.7	12.5	-0.6	4.7
CC(C)NC(=O)N(C)C[C@H]1OCCCC[C@H](C)Oc2ccc(NC(=O)c3ccccc3)cc2C(=O)N([C@H](C)CO)C[C@@H]1C	x	x	-3.5	x	x	x
Cc1ccsc1/C=N\NC(=O)c1ccc2c(c1)OCO2	5.0	-96.9	-133.7	-2.5	x	-37.2
CCCC(=O)Nc1ccc2c(c1)C(=O)N(C)C[C@@H](OC)[C@H](C)CN(Cc1ccc(-c3ccccn3)cc1)[C@H](C)CO2	x	x	75.8*	1.2	3.2	x
CCN(c1ccccc1)S(=O)(=O)c1ccc(Cl)c(NC(=O)CN(C)Cc2cccc(F)c2)c1	9.5	x	30.6	8.3	5.2	90.9*
Cc1cccc(-c2ccc([C@H]3[C@@H](CO)N4C(=O)CN(C(=O)c5cccnc5)C[C@H]34)cc2)c1	x	x	-22.1	x	2.4	x
CCC[C@@H](CN1CCC[C@H]1CN1C(N)=NC[C@@H]1Cc1ccccc1)N1C[C@@H]([C@H](C)CC)N(CCCC2CCCC2)C1=N	32.8	x	x	x	x	93.0*
C[C@@H]1CN([C@@H](C)CO)C(=O)c2cc(NC(=O)Nc3ccccc3)ccc2O[C@@H](C)CCCCO[C@H]1CN(C)Cc1ccc(C(F)(F)F)cc1	x	x	71.7*	-3.3	12.1	x
COc1cccc2c1-c1c(O)cccc1C2=O	-0.7	3.8	-9.5	4.4	-12.6	8.1
COc1ccc(C2C(C#N)=C(C)NC3=C2C(=O)c2ccccc23)cc1 (stereo unspecified)	4.3	8.3	x	x	x	15.2
CO[C@@H]1CC[C@@H]2CCN(C)C(=O)[C@@H](C)[C@H](OC)CN(C)C(=O)c3cc(C#N)ccc3OC[C@@H]1O2	x	x	-12.3	5.0	-4.3	x
CN(CC(=O)Nc1cccc(F)c1)C(=O)CCCc1cccs1	-1.6	-9.1	96.8*	13.9	-6.6	29.7
O=C(Nc1cccc(F)c1)N1CCCCN2[C@H](CO)[C@H](c3ccc(-c4ccccc4F)cc3)[C@H]2C1	x	x	u	x	59.1*	x
C[C@@H]1CN([C@H](C)CO)C(=O)c2cccc(NS(=O)(=O)c3ccc(F)cc3)c2O[C@H]1CN(C)S(=O)(=O)c1ccc(F)cc1	x	x	-41.8	x	-3.7	x
C[C@@H]1CN([C@H](C)CO)S(=O)(=O)c2ccc(/C=C/c3ccccc3)cc2O[C@@H]1CN(C)C(=O)Nc1cc(F)ccc1F	x	x	42.7	10.8	4.0	x
N#CC(C#N)=C(Nc1ccc(F)cc1)SCc1cccc(F)c1	18.4	23.6	77.3*	5.4	x	45.7
C[C@H](NC(=O)[C@@H]1[C@@H](CO)[C@@H]2Cn3c(ccc(-c4cccnc4)c3=O)[C@@H]2N1C)c1ccccc1	x	x	2.4	x	9.7	x
O=C1c2ccccc2S(=O)(=O)N1Cc1nc2ccccc2s1	75.8*	111.7*	x	x	x	38.8
C[C@H]1CN([C@@H](C)CO)C(=O)c2cc(Br)cnc2O[C@@H]1CN(C)Cc1ccccn1	x	x	x	x	-5.8	x
CCOC(=O)C[N+](C)(C)CCOC1CC2CCC1(C)C2(C)C (stereo unspecified)	-0.6	-6.1	1.6	-8.7	x	25.8
O=C(Nc1ccc(F)c(F)c1)C1CCCCC1	49.2*	x	1.3	-2.6	-0.9	2.3
CSC1SCC2C(=O)N(C)C(C(C)C)C(=O)OCC(NC(=O)c3cnc4ccccc4n3)C(=O)NC(C)C(=O)N(C)C1C(=O)N(C)C(C(C)C)C(=O)OCC(NC(=O)c1cnc3ccccc3n1)C(=O)NC(C)C(=O)N2C (stereo unspecified)	85.0*	x	96.8*	0.2	16.2	94.1*
C[C@@H]1CCCCO[C@H](CN(C)Cc2ccncc2)[C@H](C)CN([C@H](C)CO)C(=O)c2cc(NS(=O)(=O)c3ccccc3)ccc2O1	x	x	-39.1	-3.0	-1.4	x
CC(C)(C)c1ccc(-c2noc(CCC(N)=O)n2)cc1	53.5*	90.8*	x	-1.7	x	17.0
Cc1ccc(N=C2C(=O)Nc3ccc(C)c(Br)c32)cc1	15.7	1.6	x	x	x	-13.7
Cc1nc(Nc2nc(CSc3nc4ccccc4[nH]3)cc(=O)[nH]2)nc2ccccc12	7.5	8.7	101.6*	x	x	77.6
